Measured values as given in article PMC3443740 (Journal of immunology (Baltimore, Md. : 1950), 2012).

Legend:
panel of 121 kinases = experiment: kinase selectivity profiling; format: biochemical; settings: panel of 121 kinases in vitro; Ruxolitinib at 0.1 μM
BMDMs [1] = experiment: LPS induced pro-inflammatory cytokine production in BMDMs; format: cell-based, mouse
In short: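 BMDMs came from wild-type, IL-10 knockout or IFNαβR knockout mice and were pretreated 1 h with 0.5 µM test compound. Stimulation was 100 ng/ml LPS over a time course, or LPS ± 100 ng/ml IL-10 for 6 h in IL-10 knockout cells. Secreted TNF-α, IL-6, IL-12p40 and IL-12p70 were measured by Luminex multiplex, and the matching mRNAs (IL-12p35 for p70) by 18s-normalised Q-PCR. Four mice per genotype.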

MARK3 = MARK3 (Homo sapiens, UniProt P27448); experiment: in vitro protein kinase assay, MARK3; format: biochemical; settings: 1 μM Ruxolitinib
MARK3, sequence (P27448 whole entry, species assumed): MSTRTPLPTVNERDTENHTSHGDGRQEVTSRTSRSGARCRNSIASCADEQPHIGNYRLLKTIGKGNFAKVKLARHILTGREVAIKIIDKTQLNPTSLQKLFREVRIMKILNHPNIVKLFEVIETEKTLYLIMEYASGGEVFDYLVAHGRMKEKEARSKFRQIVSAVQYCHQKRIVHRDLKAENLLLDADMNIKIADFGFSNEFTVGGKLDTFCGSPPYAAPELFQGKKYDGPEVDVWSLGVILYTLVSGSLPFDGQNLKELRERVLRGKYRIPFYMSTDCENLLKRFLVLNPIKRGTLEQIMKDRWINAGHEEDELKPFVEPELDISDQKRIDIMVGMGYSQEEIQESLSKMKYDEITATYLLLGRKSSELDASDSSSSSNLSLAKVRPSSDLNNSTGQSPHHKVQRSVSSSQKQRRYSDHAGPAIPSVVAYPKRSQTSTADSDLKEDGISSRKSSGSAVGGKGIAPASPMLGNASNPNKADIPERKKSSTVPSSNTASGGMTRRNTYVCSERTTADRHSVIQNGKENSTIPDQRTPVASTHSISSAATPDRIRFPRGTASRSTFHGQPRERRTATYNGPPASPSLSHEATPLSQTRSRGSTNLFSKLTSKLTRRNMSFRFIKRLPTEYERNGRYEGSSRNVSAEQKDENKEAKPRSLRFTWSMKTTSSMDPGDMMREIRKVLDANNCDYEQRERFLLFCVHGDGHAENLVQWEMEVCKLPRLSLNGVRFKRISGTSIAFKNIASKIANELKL

IRAK1 = IRAK1 (Homo sapiens, UniProt P51617); experiment: in vitro protein kinase assay, IRAK1; format: biochemical; settings: 1 μM Ruxolitinib
IRAK1, sequence (P51617 whole entry, species assumed): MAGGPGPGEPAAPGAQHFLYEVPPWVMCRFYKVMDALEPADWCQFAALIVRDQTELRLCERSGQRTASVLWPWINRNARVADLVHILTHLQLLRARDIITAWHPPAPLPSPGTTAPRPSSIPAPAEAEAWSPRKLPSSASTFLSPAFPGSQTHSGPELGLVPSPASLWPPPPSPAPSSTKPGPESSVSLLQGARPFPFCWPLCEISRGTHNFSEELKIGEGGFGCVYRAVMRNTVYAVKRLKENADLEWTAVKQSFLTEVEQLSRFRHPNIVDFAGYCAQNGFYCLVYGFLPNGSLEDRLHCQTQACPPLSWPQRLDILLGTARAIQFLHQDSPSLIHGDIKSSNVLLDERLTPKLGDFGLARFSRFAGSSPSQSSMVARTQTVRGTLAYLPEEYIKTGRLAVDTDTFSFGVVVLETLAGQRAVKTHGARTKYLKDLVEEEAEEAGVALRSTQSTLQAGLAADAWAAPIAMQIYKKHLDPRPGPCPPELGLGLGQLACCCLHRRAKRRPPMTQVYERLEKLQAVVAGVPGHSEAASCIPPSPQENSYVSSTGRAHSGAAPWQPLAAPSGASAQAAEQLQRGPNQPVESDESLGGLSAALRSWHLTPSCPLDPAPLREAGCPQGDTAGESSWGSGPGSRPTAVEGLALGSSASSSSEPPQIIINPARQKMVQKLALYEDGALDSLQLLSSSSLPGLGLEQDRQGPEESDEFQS

BMDMs [2] = experiment: LPS induced signaling in BMDMs, immunoblotting; format: cell-based, mouse; settings: 0.5 μM Ruxolitinib, 100 ng/ml LPS
In short: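 Wild-type mouse BMDMs were pretreated 1 h with 0.5 µM test compound, then stimulated with 100 ng/ml LPS for varying times. Cells were lysed directly in SDS sample buffer and run on 10% polyacrylamide gels, then transferred to nitrocellulose. Blots were probed for total and phospho STAT3 (Y705, S727), phospho-STAT1 Y701, ERK1/2, p38, phospho-JNK, phospho-p105 and IκBα, with HRP secondaries and ECL detection.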

TrkA = TrkA (Homo sapiens, UniProt P04629); experiment: in vitro protein kinase assay, TrkA; format: biochemical; settings: read-out: inhibition of TrkA
TrkA, sequence (P04629 33-796, species assumed): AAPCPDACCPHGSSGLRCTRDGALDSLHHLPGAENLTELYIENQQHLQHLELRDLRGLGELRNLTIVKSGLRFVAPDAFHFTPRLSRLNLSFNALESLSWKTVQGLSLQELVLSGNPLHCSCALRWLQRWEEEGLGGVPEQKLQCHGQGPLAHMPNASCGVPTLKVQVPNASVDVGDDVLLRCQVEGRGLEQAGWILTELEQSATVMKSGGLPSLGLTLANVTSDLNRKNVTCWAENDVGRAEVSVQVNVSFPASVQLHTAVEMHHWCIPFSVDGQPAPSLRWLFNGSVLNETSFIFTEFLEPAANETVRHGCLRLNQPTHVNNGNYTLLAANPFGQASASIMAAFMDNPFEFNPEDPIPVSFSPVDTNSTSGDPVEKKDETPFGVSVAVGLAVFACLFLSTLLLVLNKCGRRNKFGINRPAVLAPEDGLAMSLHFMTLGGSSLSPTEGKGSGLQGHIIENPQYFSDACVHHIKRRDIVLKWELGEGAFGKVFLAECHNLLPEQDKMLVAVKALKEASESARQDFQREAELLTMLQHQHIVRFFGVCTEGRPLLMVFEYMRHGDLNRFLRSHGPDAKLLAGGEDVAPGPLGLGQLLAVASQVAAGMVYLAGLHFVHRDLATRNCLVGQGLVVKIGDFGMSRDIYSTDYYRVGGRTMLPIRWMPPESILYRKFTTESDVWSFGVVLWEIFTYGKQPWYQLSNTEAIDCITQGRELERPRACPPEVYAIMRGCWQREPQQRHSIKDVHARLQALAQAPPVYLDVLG

BMDMs [3] = experiment: LPS induced IL-10 mRNA; format: cell-based, mouse; settings: 100 ng/ml LPS
In short: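 BMDMs came from wild-type or IFNαβR knockout mice, cultured 7 d with mCSF and used 24 h after replating. They were pretreated 1 h with test compound (0.5 µM or 5 µM), then given 100 ng/ml E. coli O26:B6 LPS over a time course. IL-10 mRNA was measured by Q-PCR (18s-normalised) and secreted IL-10 by multiplex assay. SD from independent cultures of four mice.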

BMDMs [4] = experiment: IFNβ induced IL-10 and IL-6 transcription in BMDMs; format: cell-based, mouse; settings: 0.5 μM Ruxolitinib, 500 Units/ml IFNβ, wild type BMDMs
In short: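 Wild-type mouse BMDMs were grown 7 d from bone marrow in DMEM with 10% heat-inactivated FBS and 5 ng/ml mCSF, then replated and used 24 h later. Cells were pretreated 1 h with 0.5 µM test compound, then given 500 U/ml IFN-β for varying times. IL-10 or IL-6 mRNA was measured by SYBR green Q-PCR, normalised to 18s against unstimulated wild-type controls. Four mice, independent cultures.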

phospho-Y701 STAT1 = settings: BMDMs, 500 Units/ml IFNβ 30 min
DBA/1J mice = settings: IP LPS, 5mg/kg Tofacitinib, ref [50]; cited from earlier work
phospho Tyr705 STAT3 = settings: BMDMs, 100 ng/ml IL-10 30 min
[5] = 0.5 μM Ruxolitinib, 100 ng/ml LPS
[6] = 0.5 μM Ruxolitinib, 100 ng/ml LPS 6 h
[7] = 0.5 μM Ruxolitinib, wild type BMDMs

With N#C/C(=C/c1ccc(O)c(O)c1)C(=O)NCc1ccccc1 [AG-490] as the compound, how does the “selectivity in kinase panel” value (panel of 121 kinases) read?
Its value is “could also block several Ser/Thr kinases”.

Which “IL-6 production from IFNαβR knockout macrophages” value (BMDMs [1]; [5]) does the source give for N#CC[C@H](C1CCCC1)n1cc(-c2ncnc3[nH]ccc23)cn1 [Ruxolitinib] here?
The value was “increased”.

And the “IL-6 production from wild type cells” value (BMDMs [1]; [5])?
The value was “increased”.

What about the “TNFα production in IL-10 knockout cells” value (BMDMs [1]; [5]) of the same compound?
The value was “little effect”.

And the “peak amount of LPS-induced IL-12 mRNA in IL-10 knockout cells” value (BMDMs [1]; [5])?
The value was “decreased”.

And the “secreted levels of IL-6 in wild type and IL-10 knockout cells” value (BMDMs [1]; [5])?
The value was “intermediate between the wild type and IL-10 knockout cells”.

And the “production of IL-6 by LPS in IL-10 knockout BMDMs” value (BMDMs [1]; [6])?
The value was “moderately decreased”.

And the “production of TNFα by LPS in IL-10 knockout BMDMs (decrease)” value (BMDMs [1]; [6])?
Its value is “to a lesser extent”.

What about the “TNFα mRNA and secreted protein levels in wild type cells” value (BMDMs [1]; 0.5 μM Ruxolitinib, 100 ng/ml LPS, to similar values as IL-10 knockout BMDMs) of the same compound?
Its value is “increased”.

What about the “inhibitory effects of IL-10 on TNFα and IL-6 production” value (BMDMs [1]; IL-10 knockout BMDMs, 0.5 μM Ruxolitinib, LPS and 100 ng/ml IL-10 6 h) of the same compound?
Its value is “blocked”.

And the “activity against MARK3” value (MARK3)?
Its value is “weak activity”.

What about the “activity against IRAK1” value (IRAK1) of the same compound?
The value was “weak activity”.

And the “LPS induced STAT1 Y701 phosphorylation” value (BMDMs [2])?
Its value is “blocked”.

What about the “TLR4 induced activation of the ERK1/2, p38 or JNK MAPK cascades” value (BMDMs [2]) of the same compound?
Its value is “did not affect”.

And the “activation of the NFκB pathway (IκBα degradation, p105 and IκBα phosphorylation)” value (BMDMs [2])?
Its value is “no major affects”.

What about the “phosphorylation of STAT3 on S727” value (BMDMs [2]) of the same compound?
The value was “not blocked”.

What about the “phosphorylation of STAT3 on Y705 in response to LPS” value (BMDMs [2]) of the same compound?
The value was “completely blocked”.

What about the inhibition at 0.1 µM (TrkA) of the same compound?
The inhibition at 0.1 µM was over 50%.

What about the “IL-10 levels secreted from IFNαβR knockout macrophages” value (BMDMs [3]; 0.5 μM Ruxolitinib) of the same compound?
Its value is “did not affect”.

And the “IL-10 secreted into the media at later time points (8 to 24 h)” value (BMDMs [3]; [7])?
Its value is “decrease”.

What about the “IL-10 secretion at 4 h” value (BMDMs [3]; [7]) of the same compound?
The value was “unaffected”.

And the “initial transcription of IL-10” value (BMDMs [3]; [7])?
The value was “did not affect”.

What about the “transcription of IL-10 at later time points” value (BMDMs [3]; [7]) of the same compound?
Its value is “reduce”.

What about the “IFNβ induced IL-10 transcription” value (BMDMs [4]) of the same compound?
The value was “greatly reduced”.

What about the “IFNβ stimulated IL-6 transcription” value (BMDMs [4]) of the same compound?
The value was “inhibited”.

Which “IL-6 secretion following 24h of LPS stimulation” value (BMDMs [1]; Tofacitinib) does the source give for C[C@@H]1CCN(C(=O)CC#N)C[C@@H]1N(C)c1ncnc2[nH]ccc12 [Tofacitinib] here?
Its value is “increased”.

What about the “TNF and IL-12 production in response to a prolonged stimulation with LPS” value (BMDMs [1]; Tofacitinib at a concentration able to inhibit STAT3 phosphorylation) of the same compound?
Its value is “increased”.

What about the “IFNβ stimulated STAT1 phosphorylation” value (phospho-Y701 STAT1) of the same compound?
Its value is “able to block”.

And the “plasma IL-10 levels” value (DBA/1J mice)?
Its value is “increased”.

And the “plasma levels of TNF, IL-6 and IL-12” value (DBA/1J mice)?
The value was “reduced”.

And the “IL-10 mRNA at later time points” value (BMDMs [3]; 5 μM Tofacitinib)?
Its value is “inhibited”.

What about the “IL-10 secretion at 8 and 16h after LPS stimulation” value (BMDMs [3]; 5 μM Tofacitinib) of the same compound?
Its value is “decreased”.

What about the “initial phase of IL-10 transcription” value (BMDMs [3]; 5 μM Tofacitinib) of the same compound?
Its value is “did not affect”.

What about the “IL-10 stimulated STAT3 phosphorylation” value (phospho Tyr705 STAT3) of the same compound?
The value was “able to block”.
